Measured values collected from several papers.
Protocols differ between the studies behind these lines.
SRC: Proto-oncogene tyrosine-protein kinase Src (SRC, Homo sapiens, UniProt P12931)
PSMB6: Proteasome subunit beta type-6 (PSMB6, Homo sapiens, UniProt P28072)
PRKAA2: 5'-AMP-activated protein kinase catalytic subunit alpha-2 (PRKAA2, Homo sapiens, UniProt P54646)
FAP: Prolyl endopeptidase FAP (FAP, Homo sapiens, UniProt Q12884)
SULT1E1: Sulfotransferase 1E1 (SULT1E1, Homo sapiens, UniProt P49888)
Stromelysin-2: Stromelysin-2 (Homo sapiens, UniProt P09238)

Compound	target	test	setting	endpoint	result
C#Cc1n[nH]c2c(-c3cn([C@@H](C)c4ccccc4)c(=O)[nH]c3=O)cc(F)cc12	SRC	enzyme activity, inhibitor	0.1 µM	inhibition	8.4%
Nc1cccc(-c2nsc(=O)o2)c1	PSMB6	enzyme activity, inhibitor	–	kinact/KI	0.61 M⁻¹ s⁻¹
Cc1nn(C)cc1-c1nc2c(N3CCN(Cc4ccc(Cl)cc4)CC3)c(Cl)cnc2[nH]1	PRKAA2	binding, competition with immobilised ligand	1 µM	remaining binding	0.9%
N#C[C@@H]1CC(F)(F)CN1C(=O)CNC(=O)c1ccnc2ccccc12	FAP	enzyme activity, inhibitor	0.1 µM	inhibition	100%
Cc1ncc(C)n2nc(/C=C/c3nc(N4CCCC4)cc(N4CCOCC4)n3)nc12	C-X-C chemokine receptor type 4 (CXCR4, Homo sapiens, UniProt P61073)	cell-free assay	10 µM	inhibition	-8%
Oc1c(Br)cc(Br)cc1Oc1ccc(Br)cc1Br	SULT1E1	enzyme activity, substrate	–	Km	8.87 µM
Cn1cc(-c2cccc(N3CCc4c(sc5c4CC(C)(C)C5)C3=O)c2CO)cc(Nc2ccncn2)c1=O	Cyclin-dependent kinase 9, with cyclin K (CDK9, Homo sapiens, UniProt P50750)	enzyme activity, inhibitor	1 µM	inhibition	11%
Nc1ncc(-c2nc(N3CCOCC3)nc(N3CCOCC3)n2)c(C(F)F)n1	PRKAA2	cell-free assay, competition with immobilised ligand	10 µM	remaining binding	91%
COc1cc(Br)cc(Br)c1Oc1cc(Br)cc(Br)c1O	SULT1E1	enzyme activity, substrate	–	Km	1.09 µM
C#Cc1n[nH]c2c(-c3cn([C@@H](C)c4ccccn4)c(=O)[nH]c3=O)cc(F)cc12	SRC	enzyme activity, inhibitor	0.1 µM	inhibition	12.9%
CN(C)C(=O)COC(=O)Cc1ccc(OC(=O)c2ccc(NC(=N)N)cc2)cc1	Stromelysin-2	enzyme activity, inhibitor	10 µM	inhibition	29%
CSc1sc(C)cc1-c1nsc(=O)o1	PSMB6	enzyme activity, inhibitor	–	kinact/KI	0.03 M⁻¹ s⁻¹
N=C(N)c1ccc2cc(OC(=O)c3ccc(N=C(N)N)cc3)ccc2c1	FAP	enzyme activity, inhibitor	10 µM	inhibition	25%
CCN(CC)CCCC[C@H](NC(=O)[C@H](CC(C)C)NC(=O)[C@H](C)NC(=O)[C@H](Cc1ccccc1)NC(=O)c1ccc(C(C)(C)C)cc1)C(=O)N[C@@H](CO)C(=O)OC	SP140 (Homo sapiens, UniProt Q13342)	thermal stability, DSF	25 µM	ΔTm	0.07 °C
CCOC(=O)c1ccc(OC(=O)CCCCCNC(=N)N)cc1	Stromelysin-2	enzyme activity, inhibitor	10 µM	inhibition	12%
Cn1cc(-c2cc(F)cc(N3CCn4c(cc5c4CCCC5)C3=O)c2CO)cc(Nc2ccc(N3CCN(C4COC4)CC3)cn2)c1=O	PRKAA2	enzyme activity, inhibitor	0.1 µM	inhibition	14%
COc1ccc(S(=O)(=O)N(CC(=O)NO)CC(C)C)cc1	Stromelysin-2	enzyme activity, inhibitor	0.1 µM	inhibition	25%
COc1ncccc1-c1cnn2ccc(N3CCN(C(=O)OC(C)C)CC3)nc12	Ankyrin repeat and protein kinase domain-containing protein 1 (ANKK1, Homo sapiens, UniProt Q8NFD2)	binding, competition with immobilised ligand	1 µM	remaining binding	13%
